Consider 16 molecules from PubChem BioAssay.

Assay [1] is described as follows: hit retest on RPL19A-GFP reporter strain – cell-based, S. cerevisiae, flow cytometry, cherry picks, mother/daughter gates, confirmation (AID 2270;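 active means GFP response below 50% of the DMSO control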). As to conditions: 3 h, at 10 µM, stronger effect = lower value, 100 = same GFP as DMSO wells.
The nature of assay [2]: yeast TOR pathway reporter LAP4-GFP change – cell-based, cherry picks, flow cytometry, mother/daughter gates, confirmation (AID 2271;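 active means GFP response above 150% of the DMSO control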;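 further: ratio of sample to DMSO plate mean so 100% equals DMSO level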). Particulars: S. cerevisiae LAP4-GFP strain, 3 h, at 10 µM, stronger effect = higher value, 100 means same as DMSO control. The gist of the method: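 System – GFP-fusion yeast strain · Amount – 0.2 OD600 cells · Buffer or medium – SC growth medium · Dosing – single test-compound dose, 10 µM final · Schedule – 3 h treatment at 30 °C with rotation · Detection – GFP by flow cytometry · Read-out – per-gate (all, mother, daughter) GFP response vs DMSO · Benchmarks – positive rapamycin (400 ng/mL), negative DMSO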
In general terms: In flow cytometry, cells or beads pass a laser one at a time.

A short description of assay [3]: TOR pathway reporter MEP2-GFP, retest of hits – S. cerevisiae, flow cytometry GFP, cherry picks, confirmation (AID 2272;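 active means GFP response above 150% of the DMSO control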;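 further: ratio of well signal to plate DMSO mean so 100% equals DMSO level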). Particulars: S. cerevisiae MEP2-GFP strain, 3 h, at 10 µM, stronger effect = higher value.
Assay [4] can be described thus: yeast AGP1-GFP fluorescence change, single-dose – cell-based, flow cytometry, S. cerevisiae, cherry picks, confirmation (AID 2273).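 Further: median GFP channel fluorescence over the whole cell population gate.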 Particulars: S. cerevisiae AGP1-GFP strain, 3 h, at 10 µM.
Assay [5] can be described thus: TOR pathway CIT2 reporter hit retest – S. cerevisiae, GFP fusion, cherry picks, mother/daughter gates, confirmation (AID 2274). Particulars: S. cerevisiae CIT2-GFP strain, flow cytometry, 3 h, at 10 µM, stronger effect = higher value.
Setting [6] is: measured here: daughter cell gate.
The mark [7] stands for this setting: measured here: mother cell gate.
[8] abbreviates: measured here: daughter cell gate response.
Where [9] appears, read: measured here: mother cell gate response.

Each structure is given as a SMILES string. Calls of active or inactive are those of the source.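 How the source made its calls, unless noted: active means GFP response above 150% of the DMSO level; inconclusive means fewer than 70 events counted for a yeast strain; inactive means the rest.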

For `O=S(=O)(c1ccccc1)N1N=C(c2cccs2)CC1c1ccc(F)cc1` (stereo unspecified), the GFP response vs DMSO in assay [1] is 99.7% (inactive); in assay [1] (setting [6]), 97.8%; in assay [1] (setting [7]) it was 100%; in assay [3] it was 100% (inactive). Further, the GFP response relative to DMSO in assay [2] was 97.4% (inactive); in assay [2] (setting [8]) it was 94.1%; in assay [2] (setting [9]) it was 101%. The GFP response, % of DMSO in assay [4] is 104% (inactive); in assay [5], 97.8% (inactive); in assay [5] (setting [6]), 96.5%; in assay [5] (setting [7]) it was 98.7%.
As to `Cn1ncc(N2CCN(S(=O)(=O)c3ccc(Br)cc3)CC2)c(Cl)c1=O`, the GFP response vs DMSO in assay [1] was 98.2% (inactive); in assay [1] (setting [6]), 97.9%; in assay [1] (setting [7]), 98.7%; in assay [3], 107% (inactive). The results for the GFP response relative to DMSO in assay [2], in assay [2] (setting [8]) and in assay [2] (setting [9]) were 96.7% (inactive), 96% and 95.1%, respectively. Besides, the GFP response, % of DMSO in assay [4] was 99.3% (inactive); in assay [5] it was 98.3% (inactive); in assay [5] (setting [6]) it was 101%; in assay [5] (setting [7]) it was 97.3%.
`CCNC(=O)/C(C#N)=C/c1c(N2CC(C)OC(C)C2)nc2ccccn2c1=O` (stereo unspecified): the GFP response vs DMSO in assay [1] was 97.8% (inactive); in assay [1] (setting [6]) it was 99.3%; in assay [1] (setting [7]), 98.1%; in assay [3], 99% (inactive). For the same molecule, the figures for the GFP response relative to DMSO in assay [2], in assay [2] (setting [8]) and in assay [2] (setting [9]) were 99.5% (inactive), 102% and 99.4%, respectively. For the same molecule, the GFP response, % of DMSO in assay [4] is 106% (inactive); in assay [5], 103% (inactive); in assay [5] (setting [6]), 103%; in assay [5] (setting [7]) it was 104%.
Turning to `Cc1ccc(NC(=O)c2ccc([N+](=O)[O-])o2)cc1C`, the GFP response vs DMSO was 100% (inactive) in assay [1], 104% in assay [1] (setting [6]), 95.8% in assay [1] (setting [7]) and 110% (inactive) in assay [3]. The figures for the GFP response relative to DMSO in assay [2], in assay [2] (setting [8]) and in assay [2] (setting [9]) were 128% (inactive), 111% and 127%, respectively. The GFP response, % of DMSO in assay [4] was 99.8% (inactive); in assay [5], 100% (inactive); in assay [5] (setting [6]) it was 105%; in assay [5] (setting [7]) it was 96%.
For `CC(=O)N(\C=C/C=C/C=C1\Sc2ccccc2C1=O)c1ccccc1`, the GFP response vs DMSO is 110% (inactive) in assay [1], 106% in assay [1] (setting [6]), 108% in assay [1] (setting [7]) and 238% (active) in assay [3]. Besides, the GFP response relative to DMSO in assay [2] was 153% (active); in assay [2] (setting [8]), 145%; in assay [2] (setting [9]) it was 152%. Moreover, the GFP response, % of DMSO in assay [4] is 112% (inactive); in assay [5], 131% (inactive); in assay [5] (setting [6]) it was 128%; in assay [5] (setting [7]) it was 131%.
For the molecule `CCOc1ccc(S(=O)(=O)N2CCc3ccccc3C2)cc1`, the GFP response vs DMSO is 99.7% (inactive) in assay [1], 97.8% in assay [1] (setting [6]), 100% in assay [1] (setting [7]) and 97.5% (inactive) in assay [3]. Also, the results for the GFP response relative to DMSO in assay [2], in assay [2] (setting [8]) and in assay [2] (setting [9]) were 101% (inactive), 95% and 102%, respectively. Also, the GFP response, % of DMSO was 96.2% (inactive) in assay [4], 92.1% (inactive) in assay [5], 92.7% in assay [5] (setting [6]) and 91% in assay [5] (setting [7]).
For `CCOC(=O)Cc1csc(NC(=O)COc2ccc(N(C)S(=O)(=O)c3cccs3)cc2)n1`, the GFP response vs DMSO was 95% (inactive) in assay [1], 94.9% in assay [1] (setting [6]), 92% in assay [1] (setting [7]) and 105% (inactive) in assay [3]. For the same molecule, the GFP response relative to DMSO in assay [2] was 102% (inactive); in assay [2] (setting [8]) it was 101%; in assay [2] (setting [9]) it was 98.3%. Moreover, the GFP response, % of DMSO in assay [4] is 96.6% (inactive); in assay [5], 95.5% (inactive); in assay [5] (setting [6]), 97.2%; in assay [5] (setting [7]), 95%.
For the molecule `CCc1nnc(NC(=O)c2nc(S(=O)(=O)Cc3ccc(C)cc3)ncc2Cl)s1`, the GFP response vs DMSO was 98.2% (inactive) in assay [1], 99.1% in assay [1] (setting [6]), 98.6% in assay [1] (setting [7]) and 102% (inactive) in assay [3]. For the same molecule, the GFP response relative to DMSO in assay [2] was 105% (inactive); in assay [2] (setting [8]), 105%; in assay [2] (setting [9]), 102%. Besides, the GFP response, % of DMSO in assay [4] was 103% (inactive); in assay [5] it was 101% (inactive); in assay [5] (setting [6]), 102%; in assay [5] (setting [7]) it was 99.1%.
On to `CCc1noc(C)c1C(=O)Nc1nc2ccc(OC)cc2s1`, for which the GFP response vs DMSO is 91.8% (inactive) in assay [1], 92.7% in assay [1] (setting [6]), 92.5% in assay [1] (setting [7]) and 99.3% (inactive) in assay [3]. For the same molecule, the GFP response relative to DMSO was 108% (inactive) in assay [2], 108% in assay [2] (setting [8]) and 111% in assay [2] (setting [9]). Besides, the GFP response, % of DMSO was 95.5% (inactive) in assay [4], 90.3% (inactive) in assay [5], 92.3% in assay [5] (setting [6]) and 90.4% in assay [5] (setting [7]).
As to `CCCc1[nH]nc2c1C(c1ccc(OCCN3CCOCC3)c(OC)c1)C(C#N)=C(N)O2` (stereo unspecified), the GFP response vs DMSO was 96.6% (inactive) in assay [1], 96.4% in assay [1] (setting [6]), 98.2% in assay [1] (setting [7]) and 102% (inactive) in assay [3]. For the same molecule, the figures for the GFP response relative to DMSO in assay [2], in assay [2] (setting [8]) and in assay [2] (setting [9]) were 97.9% (inactive), 99.2% and 96.1%, respectively. Besides, the GFP response, % of DMSO in assay [4] is 93.9% (inactive); in assay [5] it was 101% (inactive); in assay [5] (setting [6]) it was 103%; in assay [5] (setting [7]), 101%.
For `CCOc1ccc(C(C)=O)cc1N1C(=O)C2C3C=CC(O3)C2C1=O` (stereo unspecified), the GFP response vs DMSO in assay [1] is 100% (inactive); in assay [1] (setting [6]), 105%; in assay [1] (setting [7]), 95.6%; in assay [3] it was 103% (inactive). Also, the GFP response relative to DMSO in assay [2] is 136% (inactive); in assay [2] (setting [8]) it was 132%; in assay [2] (setting [9]), 136%. Besides, the GFP response, % of DMSO is 97.9% (inactive) in assay [4], 110% (inactive) in assay [5], 110% in assay [5] (setting [6]) and 104% in assay [5] (setting [7]).
On to `COc1cc(NC(C)=O)ccc1NC(=O)c1cc2ccccc2o1`, for which the GFP response vs DMSO in assay [1] is 99% (inactive); in assay [1] (setting [6]) it was 97.8%; in assay [1] (setting [7]) it was 98.2%; in assay [3], 100% (inactive). The GFP response relative to DMSO in assay [2] is 95% (inactive); in assay [2] (setting [8]), 97.2%; in assay [2] (setting [9]), 96.2%. The GFP response, % of DMSO in assay [4] was 102% (inactive); in assay [5], 100% (inactive); in assay [5] (setting [6]), 98.1%; in assay [5] (setting [7]), 101%.
As to `O=C(Nc1ccc(NC(=O)c2cc3ccccc3o2)cc1)c1ccc2c(c1)OCCO2`, the GFP response vs DMSO in assay [1] was 103% (inactive); in assay [1] (setting [6]) it was 101%; in assay [1] (setting [7]) it was 102%; in assay [3] it was 103% (inactive). Besides, the GFP response relative to DMSO is 97% (inactive) in assay [2], 95.9% in assay [2] (setting [8]) and 97.3% in assay [2] (setting [9]). Moreover, the GFP response, % of DMSO was 98.6% (inactive) in assay [4], 105% (inactive) in assay [5], 99.2% in assay [5] (setting [6]) and 107% in assay [5] (setting [7]).
As to `CCc1noc(C)c1C(=O)Nc1nc(-c2cc(C)ccc2C)c(C)s1`, the GFP response vs DMSO is 103% (inactive) in assay [1], 103% in assay [1] (setting [6]), 103% in assay [1] (setting [7]) and 100% (inactive) in assay [3]. The GFP response relative to DMSO in assay [2] is 95% (inactive); in assay [2] (setting [8]), 95.6%; in assay [2] (setting [9]) it was 99.3%. The GFP response, % of DMSO was 94.1% (inactive) in assay [4], 106% (inactive) in assay [5], 99.7% in assay [5] (setting [6]) and 107% in assay [5] (setting [7]).
On to `O=C(O)c1ccc(N/N=C/C(Br)=C/c2ccccc2)cc1`, for which the GFP response vs DMSO in assay [1] is 98.4% (inactive); in assay [1] (setting [6]), 97%; in assay [1] (setting [7]), 96.7%; in assay [3], 97.5% (inactive). In addition, the GFP response relative to DMSO was 131% (inactive) in assay [2], 130% in assay [2] (setting [8]) and 130% in assay [2] (setting [9]). In addition, the GFP response, % of DMSO is 94.7% (inactive) in assay [4], 90.7% (inactive) in assay [5], 92.7% in assay [5] (setting [6]) and 85.1% in assay [5] (setting [7]).
Consider `Cc1ccc(Sc2ncnc3onc(C)c23)cc1`, for which the GFP response vs DMSO in assay [1] is 95.4% (inactive); in assay [1] (setting [6]) it was 95.7%; in assay [1] (setting [7]), 95.5%; in assay [3] it was 96.8% (inactive). Besides, the values for the GFP response relative to DMSO in assay [2], in assay [2] (setting [8]) and in assay [2] (setting [9]) were 117% (inactive), 117% and 117%, respectively. The GFP response, % of DMSO is 99% (inactive) in assay [4], 105% (inactive) in assay [5], 105% in assay [5] (setting [6]) and 102% in assay [5] (setting [7]).
